Compound activity deposited in PubChem BioAssay by The Scripps Research Institute Molecular Screening Center.
The list is not random: actives were taken first. Their share in the collection is about 4.6%.
OX1R antag-1 = OX1R (HCRTR1) antagonists, primary screen, fluorescence, CHO/OX1R cells, Fluo-8 calcium, orexin A. Fluo-8 calcium fluorescence. inhibition, % at 5 µM. 330,000 compounds, 0.43% hits. AID 434989, 2010;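 active = inhibition above its plate's threshold, mean inhibition of all tested compounds on the plate plus 3 SD, cut at about 37% in these data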
TAAR1 agonist = human TAAR1 agonists, primary screen, Fluo-8 calcium fluorescence, CHO RD-HGA16 cells; Trace amine-associated receptor 1 (Homo sapiens), Q96RJ0; vehicle wells 0%, saturating PEA agonist 100%; activation, % at 3 µM; 360,000 compounds, 0.99% hits; AID 624467, 2012;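 active = activation above the mean activation of all test compounds in the run plus 3 SD, cut at about 38% in these data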
Target sequence (Q96RJ0 whole entry, looked up): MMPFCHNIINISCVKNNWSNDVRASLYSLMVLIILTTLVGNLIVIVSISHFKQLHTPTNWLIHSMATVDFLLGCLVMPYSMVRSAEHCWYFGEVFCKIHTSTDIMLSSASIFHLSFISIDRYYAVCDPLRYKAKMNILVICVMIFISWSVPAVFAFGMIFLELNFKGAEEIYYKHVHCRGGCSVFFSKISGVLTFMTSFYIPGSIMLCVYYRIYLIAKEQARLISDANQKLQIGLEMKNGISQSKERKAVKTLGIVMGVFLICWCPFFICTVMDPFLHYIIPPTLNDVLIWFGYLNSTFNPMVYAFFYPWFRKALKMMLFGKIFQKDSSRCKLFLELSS
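test system = CHO RD-HGA16 cells carrying human TAAR1 plus Gα16 | schedule = 17-24 h seeding, 75 min 37 °C dye, 30 min RT | compound dosing = 3 µM single concentration | control set = DMSO and PEA EC100 | replicates = n 1 | signal = Fluo-8 fluorescence, 5 s baseline then 140 s kinetic read | measure = percent activation vs PEA EC100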
TAAR1 antagonist = human TAAR1 antagonists, primary screen, Fluo-8 calcium fluorescence, CHO RD-HGA16 cells; Trace amine-associated receptor 1 (Homo sapiens), Q96RJ0; antagonist; inhibition, % at 3 µM; 360,000 compounds, 1.5% hits; AID 624466, 2012;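 active = inhibition above a per-plate cutoff, the mean inhibition of test compounds on that plate plus 3 SD, cut at about 49% in these data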
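Material: RD-HGA16 CHO cells with stable hTAAR1 and Gα16; Dosing: single nominal final test compound concentration of 3 µM; Schedule: seeding 17-24 h prior, 75-min 37 °C, 30-min RT dye loading; Detection: kinetic Fluo-8 calcium fluorescence measurement; Measure: % inhibition from peak post-agonist over basal fluorescence ratio; Benchmarks: vehicle and agonist controls.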
OX1R antag-2 = antagonists of human orexin 1 receptor (OX1R) | inhibition, % at 6.6 µM | OX1R-expressing cells, FRET antagonist read-out | 330,000 compounds, 1.8% hits; in the data active = inhibition mostly above about 38%, no sharp cut-off; inactive = mostly below about 40%
GPR7 antag = GPR7 receptor antagonists, primary screen, cell-based, fluorescence, single concentration; Neuropeptides B/W receptor type 1 (Homo sapiens), P48145; GPR7-expressing cells, fluorescence antagonist assay; inhibition, % at 4.4 µM; 290,000 compounds, 1.1% hits; AID 1861, 2009; in the data active = inhibition above about 16%, passing the limit was not always enough;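 note: cells stimulated with the agonist NPW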
Target sequence (P48145 whole entry, looked up): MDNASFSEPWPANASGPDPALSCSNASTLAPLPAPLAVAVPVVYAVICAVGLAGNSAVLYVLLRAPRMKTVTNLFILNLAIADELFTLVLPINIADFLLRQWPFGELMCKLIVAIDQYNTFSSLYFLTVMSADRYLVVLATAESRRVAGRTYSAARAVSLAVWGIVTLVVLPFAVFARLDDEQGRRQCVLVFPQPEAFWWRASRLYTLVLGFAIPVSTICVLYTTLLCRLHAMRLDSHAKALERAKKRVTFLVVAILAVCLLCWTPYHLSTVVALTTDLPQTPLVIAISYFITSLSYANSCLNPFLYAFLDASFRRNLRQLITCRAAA
CHO parental Ca = ATP-evoked calcium signal inhibitors, parental CHO, primary screen, counter-screen for OX1R antagonist project, cell-based, fluorescence, Fluo-8 calcium dye. AID 463079, 2010. parental CHO-K1, ATP-induced calcium, Fluo-8 fluorescence. inhibition, % at 5.6 µM. 330,000 compounds, 0.63% hits;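 active = inhibition above that plate's mean sample inhibition plus 3 SD, cut at about 26% in these data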
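Test system: untransfected parental CHO cell line; also added: ATP stimulus; dosing: 5.6 µM, single dose; signal: calcium-sensitive Fluo-8 fluorescence; measure: percent inhibition of ATP-evoked calcium rise, normalized to controls; benchmarks: low control ATP plus DMSO, high control DMSO only; replication: one well per compound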
GPR7 antag cf = GPR7 receptor antagonists, confirmation, cell-based, fluorescence, single concentration; AID 1952, 2009; shares compounds with GPR7 antag; 2,400 compounds, 52% hits; GPR7-expressing cells, calcium fluorescence antagonist mode; inhibition, % at 4.4 µM; in the data active = inhibition above about 24%;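 note: stimulated with the GPR7 agonist NPW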
MCHR1 antag = MCHR1 antagonists in cells, counter-screen for GPR7 antagonist project, cell-based, fluorescence, human. AID 2148, 2009. inhibition, % at 4.4 µM. 2,400 compounds, 62% hits. MCHR1-expressing cells, fluorescence antagonist assay. shares compounds with GPR7 antag; in the data active = inhibition above about 22%
Each line names hits and unclear results; the compound was inactive in the other large screens (follow-up assays come after a bar, where shown).

CC1(C(=O)NS(=O)(=O)c2cccs2)CCN1C(=O)Cc1ccccc1 (centres undefined)	none (no result: OX1R antag-1, OX1R antag-2, GPR7 antag, CHO parental Ca)
CN1C(=O)CSc2ccc(NC(=O)NCc3ccccc3)cc21	none
Cc1cc(NC(=O)COC(=O)c2oc3c(Cl)cccc3c2C)no1	GPR7 antag 27 | GPR7 antag cf inactive | MCHR1 antag 37
COc1ccc(CCNC(=O)c2ccc3c(c2)N(Cc2ccc(F)cc2)CCS3)cc1OC	TAAR1 antagonist 59.4, GPR7 antag 28.8 | GPR7 antag cf 31.1 | MCHR1 antag 50.4
COc1ccccc1-c1nnc2sc(COc3ccc(F)cc3)nn12	GPR7 antag 42.3 | GPR7 antag cf inactive | MCHR1 antag 52.3
CC(C)CCNC(=O)C1CCN(S(=O)(=O)c2ccc3c(c2)CC(C)N3C(=O)C2CC2)CC1 (centres undefined)	GPR7 antag 25 | GPR7 antag cf inactive | MCHR1 antag inactive
CN(C(=O)c1cccc(NC(=O)Cc2ccc(NC(=O)C3CCCN(C(=O)C4CCC4)C3)cc2)c1)C1CCC1 (centres undefined)	none (no result: OX1R antag-1, OX1R antag-2, GPR7 antag, CHO parental Ca)
N#Cc1ccc(NC(=O)Nc2ccc(Cl)cc2)cc1	OX1R antag-1 68, OX1R antag-2 100, GPR7 antag 30, CHO parental Ca 75 | GPR7 antag cf 58 | MCHR1 antag 57
COc1ccc(CNC(=O)c2cccc(S(=O)(=O)N3CCN(c4ccc(F)cc4)CC3)c2)cc1	none (no result: OX1R antag-1, OX1R antag-2, GPR7 antag, CHO parental Ca)
COc1ccc(Cn2nnnc2CN(Cc2cc3cccc(C)c3[nH]c2=O)C2CCCC2)cc1	none
N#CC(C#N)=C1C=C2C=C(N3CCCCCC3)CCC2CC1 (centres undefined)	TAAR1 agonist 957, TAAR1 antagonist 104, GPR7 antag 72 (no result: OX1R antag-1, OX1R antag-2, CHO parental Ca) | GPR7 antag cf 97 | MCHR1 antag 110
O=C(CSc1nnc(-c2cccc(S(=O)(=O)N3CCCC3)c2)n1-c1ccccc1)Nc1ccc(C(=O)O)cc1	GPR7 antag 26 | GPR7 antag cf inactive | MCHR1 antag inactive
COc1ccccc1CC(=O)N1CCN(c2cccc(C(F)(F)F)c2)CC1	GPR7 antag 26 | GPR7 antag cf 38 | MCHR1 antag 38
CCCCCC(=O)NC1CCCCN(C)C1=O (centres undefined)	none (no result: OX1R antag-1, OX1R antag-2, GPR7 antag, CHO parental Ca)
CCNc1nc(OCCNS(=O)(=O)c2cc(C)ccc2C)nc(N(C)C)n1	none
Cc1ccc(Nc2nc(N)nc(CSc3nc(C)cc(C)n3)n2)cc1	GPR7 antag 25.7 | GPR7 antag cf inactive | MCHR1 antag inactive
CCc1cccc(CC)c1NC(=O)COC(=O)C1(c2ccc(Cl)cc2)CCCC1	GPR7 antag 41.8 | GPR7 antag cf 35.9 | MCHR1 antag 50.5
COC(=O)[C@]12C[C@H](CC(=O)N3CCCCC3)C(=O)N(Cc3ccccc3)C1=C[C@H](C(C)(C)C)O[C@@H]2C	none (no result: OX1R antag-1, OX1R antag-2, GPR7 antag, CHO parental Ca)
COc1ccccc1C(=O)N1CCN(c2cccc(Cl)c2)CC1	GPR7 antag 25 | GPR7 antag cf inactive | MCHR1 antag 25
O=C(CSc1nnc(-c2cccs2)n1Cc1ccco1)Nc1ccc2c(c1)OCO2	none
OCC[C@@H]1C[C@H](O)[C@@H](O)[C@]2(OCc3ccc(CO)cc32)O1	none (no result: OX1R antag-1, OX1R antag-2, GPR7 antag, CHO parental Ca)
CCc1ccc(OCC(=O)Nc2ccc3[nH]ncc3c2)cc1	none
CCOc1ccccc1N1CCN(C2=C(NS(=O)(=O)c3cccs3)C(=O)c3ccccc3C2=O)CC1	none
CN(C)c1ccc(CN(C(=O)c2cccs2)C2CCS(=O)(=O)C2)cc1 (centres undefined)	none
COc1ccccc1C(=O)Nc1ccc2c(C)cc(=O)oc2c1	GPR7 antag 42 | GPR7 antag cf inactive | MCHR1 antag inactive
Clc1ccc(OCCOCCNCc2ccccc2)cc1Cl	GPR7 antag 90 | GPR7 antag cf inactive | MCHR1 antag 27
CCCCNC(=O)C(NC(=O)c1ccc2c(c1)OCO2)C(=O)c1ccccc1 (centres undefined)	none (no result: OX1R antag-1, OX1R antag-2, GPR7 antag, CHO parental Ca)
CN(C)S(=O)(=O)Oc1ccsc1C(=O)Nc1ccc(Br)cc1	none
O=C(c1ccccc1[N+](=O)[O-])n1cnc2ccccc21	none
Nn1c(SC/C=C/c2ccccc2)nnc1-c1cccnc1	none
CN(Cc1cccc(Cl)c1Cl)C(=O)c1ccccc1SCC(=O)N1CCCC1	none (no result: OX1R antag-1, OX1R antag-2, GPR7 antag, CHO parental Ca)
O=C(Nc1ccc(-n2ccc(C(F)(F)F)n2)cc1)Nc1cccc(Cl)c1	OX1R antag-1 57, GPR7 antag 21 | GPR7 antag cf 42 | MCHR1 antag 71
C[C@@H]1CN([C@H](C)CO)C(=O)c2c(c3ccccc3n2C)-c2ccccc2CO[C@H]1CN(C)S(=O)(=O)c1cn(C)cn1	none (no result: OX1R antag-1, OX1R antag-2, GPR7 antag, CHO parental Ca)
CCCCCCCCN1C(=O)[C@@H](CC(=O)N2CCCCC2)C[C@@]2(C(=O)OC)C1=C[C@H](C(C)(C)C)O[C@@H]2C	none (no result: OX1R antag-1, OX1R antag-2, GPR7 antag, CHO parental Ca)
O=C(CCCn1c(=O)oc2ccccc21)NC1CCCCCC1	GPR7 antag 21.0 (no result: TAAR1 agonist, TAAR1 antagonist) | GPR7 antag cf inactive | MCHR1 antag inactive
O=C(CCN1C(=O)/C(=C\c2ccccc2)SC1=S)N1CCCCC1	GPR7 antag 22 | GPR7 antag cf inactive | MCHR1 antag inactive
Cc1cc(-c2ccc(C(C)C)c(S(=O)(=O)N3CCN(c4ccccc4)CC3)c2)on1	GPR7 antag 27 | GPR7 antag cf 30 | MCHR1 antag 40
CCOc1ccccc1CNCCNC(=O)c1nonc1N	none
Cc1ccc(Cc2nc(-c3ccncc3)no2)cc1	GPR7 antag 23.5 | GPR7 antag cf inactive | MCHR1 antag 28.3
COc1ccccc1C(CC(=O)Nc1ccc(Cl)cc1)c1ccc(OC(C)C)cc1 (centres undefined)	none
CCOC(=O)C1(CCCc2ccccc2)CCN(C2CCSCC2)CC1	GPR7 antag 43 (no result: OX1R antag-1, OX1R antag-2, CHO parental Ca) | GPR7 antag cf 50 | MCHR1 antag 33
CC1(C(=O)NCc2cccc3ccccc23)CCN1Cc1ccc(OC(F)(F)F)cc1 (centres undefined)	none (no result: OX1R antag-1, OX1R antag-2, GPR7 antag, CHO parental Ca)
